ChEMBL document CHEMBL1156071, “Novel L-xylose derivatives as selective sodium-dependent glucose cotransporter 2 (SGLT2) inhibitors for the treatment of type 2 diabetes” (J Med Chem, 2009)
pIC50: −log10 of the molar value.

Key:
[1] = molecular target: T1, Sodium/glucose cotransporter 2 (Mus musculus, UniProt Q923I7); test: Inhibition of mouse SGLT2-mediated [14C]alpha-methylglucopyranoside uptake by cell based assay
T1 sequence (Q923I7 whole entry): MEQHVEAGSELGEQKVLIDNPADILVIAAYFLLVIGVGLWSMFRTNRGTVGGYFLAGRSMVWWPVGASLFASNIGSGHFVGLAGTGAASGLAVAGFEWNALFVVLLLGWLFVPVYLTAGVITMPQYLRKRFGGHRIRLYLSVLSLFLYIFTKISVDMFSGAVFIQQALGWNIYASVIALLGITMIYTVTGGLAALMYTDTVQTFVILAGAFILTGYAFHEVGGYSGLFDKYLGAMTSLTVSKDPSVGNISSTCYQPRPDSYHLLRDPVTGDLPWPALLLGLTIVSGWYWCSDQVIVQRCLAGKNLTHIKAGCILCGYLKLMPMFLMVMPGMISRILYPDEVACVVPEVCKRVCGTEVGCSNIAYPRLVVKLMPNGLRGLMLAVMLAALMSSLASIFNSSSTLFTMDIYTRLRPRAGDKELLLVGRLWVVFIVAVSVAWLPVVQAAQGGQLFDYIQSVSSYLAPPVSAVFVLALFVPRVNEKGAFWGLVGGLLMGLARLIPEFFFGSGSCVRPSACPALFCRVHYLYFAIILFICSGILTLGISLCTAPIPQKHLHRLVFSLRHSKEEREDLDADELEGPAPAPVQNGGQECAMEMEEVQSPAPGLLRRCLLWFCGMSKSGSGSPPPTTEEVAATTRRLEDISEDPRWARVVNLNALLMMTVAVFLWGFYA

[2] = molecular target: T2, Sodium/glucose cotransporter 2 (Homo sapiens, UniProt P31639); test: Inhibition of human SGLT2 expressed in HEK293 cells assessed as inhibition of [14C]alpha-methylglucopyranoside uptake; assay type: cell-based
T2 sequence (P31639 whole entry): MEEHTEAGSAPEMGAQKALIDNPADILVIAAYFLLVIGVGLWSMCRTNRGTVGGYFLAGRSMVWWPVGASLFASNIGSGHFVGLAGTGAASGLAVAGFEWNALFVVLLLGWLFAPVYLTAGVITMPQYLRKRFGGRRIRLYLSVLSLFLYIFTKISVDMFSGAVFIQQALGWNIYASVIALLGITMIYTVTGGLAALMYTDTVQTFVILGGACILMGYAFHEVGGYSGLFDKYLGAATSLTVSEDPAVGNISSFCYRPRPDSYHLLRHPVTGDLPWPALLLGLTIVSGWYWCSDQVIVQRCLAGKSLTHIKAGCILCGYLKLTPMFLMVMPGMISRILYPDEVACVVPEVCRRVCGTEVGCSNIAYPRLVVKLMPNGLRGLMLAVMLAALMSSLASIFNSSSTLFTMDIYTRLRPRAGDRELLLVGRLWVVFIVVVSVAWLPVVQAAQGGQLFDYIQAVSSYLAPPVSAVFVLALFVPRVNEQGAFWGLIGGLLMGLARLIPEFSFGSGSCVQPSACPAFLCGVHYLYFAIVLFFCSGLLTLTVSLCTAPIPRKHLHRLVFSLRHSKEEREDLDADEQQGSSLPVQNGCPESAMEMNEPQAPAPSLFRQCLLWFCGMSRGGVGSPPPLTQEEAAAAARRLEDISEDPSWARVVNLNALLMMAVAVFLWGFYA
Method in brief: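 Cells stably expressing human SGLT2 were used to measure sodium-coupled uptake of [14C]α-methylglucopyranoside, a metabolically stable SGLT-specific glucose analogue. Uptake was measured across increasing compound concentrations, and IC50 was derived from the inhibition of uptake.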

Row | Compound | pIC50 [1] | pIC50 [2]
1 | CCOc1ccc(Cc2cc([C@@H]3OC(OC)C[C@H](O)[C@H]3O)ccc2Cl)cc1 (mixture of isomers) | 4.85 | < 4.52
2 | COc1ccc(Sc2cc([C@@H]3OC(OC)[C@@H](O)[C@H](O)[C@H]3O)ccc2Cl)cc1 (mixture of isomers) | 7.00 | 6.74
3 | CCOc1ccc(Cc2cc([C@]3(C)OC(OC)[C@@H](O)[C@H](O)[C@H]3O)ccc2Cl)cc1 (mixture of isomers) | 6.66 | 6.23

Next, values leading:

Row | pIC50 [1] | pIC50 [2] | Compound
4 | 6.48 | 6.13 | COC1O[C@@H](c2ccc(Cl)c(Cc3ccc(OC(=S)N(C)C)cc3)c2)[C@H](O)[C@@H](O)[C@@H]1O (mixture of isomers)
5 | 7.64 | 7.44 | CCOc1ccc(Cc2cc([C@@H]3OC(OCCO)[C@@H](O)[C@H](O)[C@H]3O)ccc2Cl)cc1 (mixture of isomers)
6 | 7.64 | 7.26 | CCOc1ccc(Cc2cc([C@@H]3OC(OC)[C@@H](O)[C@H](O)[C@H]3O)ccc2C)cc1 (mixture of isomers)
7 | 6.72 | 6.38 | CCOc1ccc(Cc2cc([C@@H]3OC(OC(C)C)[C@@H](O)[C@H](O)[C@H]3O)ccc2Cl)cc1 (mixture of isomers)
